ChEMBL document CHEMBL4406834, “Phenylthiazoles with nitrogenous side chain: An approach to overcome molecular obesity” (Eur J Med Chem, 2019)
≈ marks a conversion by molar mass, not a printed value. Calls of active or inactive are those of the source. The rule behind the calls is not given here.

Columns and labels:
Staphylococcus aureus [1] = experiment: Antibacterial activity against methicillin-resistant Staphylococcus aureus NRS384 USA300 after 18 to 20 hrs by broth microdilution assay; assay type: functional
Summary of the method: (§1)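 Broth microdilution per CLSI. Strains grown aerobically overnight on tryptone soy agar at 37 °C, adjusted to 0.5 McFarland, then diluted in cation-adjusted Mueller-Hinton broth to about 5 × 10^5 CFU/mL. Compounds (10 mg/mL DMSO stocks) serially diluted. Incubated aerobically at 37 °C for 18-20 h. MIC is the lowest concentration with no visible growth.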

Staphylococcus aureus [2] = experiment: Antibiofilm activity against methicillin resistant Staphylococcus aureus NRS384 USA300 assessed as disruption of matured biofilm formation at 4 x MIC incubated for 24 hrs by crystal violet staining based spectrophotometric analysis; assay type: functional, organism-based
Summary of the method: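 MRSA USA300 overnight culture diluted 1:100 in tryptic soy broth + 1% glucose. Biofilm formed for 24 h at 37 °C. Planktonic cells removed, then compounds added at 256 to 2 µg/mL in TSB for 24 h at 37 °C. Wells washed with PBS, stained with 0.1% crystal violet for 30 min, destained with ethanol, read at OD595. Percent eradication relative to DMSO; unpaired t test.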

Streptococcus pneumoniae [3] = experiment: Bactericidal activity against methicillin-resistant Streptococcus pneumoniae ATCC 700677 incubated for 18 to 20 hrs followed by replating on tryptic soy agar plate and further incubated for 18 to 24 hrs by CLSI-based broth microdilution assay; assay type: functional
Summary of the method: (§2)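 MBC: after the broth microdilution MIC (CAMHB, ~5 × 10^5 CFU/mL, 37 °C, 18-20 h), 4 µL from wells without growth plated onto tryptic soy agar. Plates incubated 37 °C for 18-20 h. MBC is the lowest concentration giving 99.9% reduction in growth.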

Streptococcus pneumoniae [4] = experiment: Bactericidal activity against cephalosporin-resistant Streptococcus pneumoniae ATCC 51916 incubated for 18 to 20 hrs followed by replating on tryptic soy agar plate and further incubated for 18 to 24 hrs by CLSI-based broth microdilution assay; assay type: functional; summary of the method: as §2
Enterococcus faecium [5] = experiment: Bactericidal activity against vancomycin-resistant Enterococcus faecium ATCC 700221 incubated for 18 to 20 hrs followed by replating on tryptic soy agar plate and further incubated for 18 to 24 hrs by CLSI-based broth microdilution assay; assay type: functional; summary of the method: as §2
Enterococcus faecalis [6] = experiment: Bactericidal activity against vancomycin-resistant Enterococcus faecalis ATCC 51299 incubated for 18 to 20 hrs followed by replating on tryptic soy agar plate and further incubated for 18 to 24 hrs by CLSI-based broth microdilution assay; assay type: functional; summary of the method: as §2
Streptococcus pneumoniae [7] = experiment: Antibacterial activity against methicillin-resistant Streptococcus pneumoniae ATCC 700677 after 18 to 20 hrs by CLSI-based broth microdilution assay; assay type: functional; summary of the method: as §1
Listeria monocytogenes = experiment: Antibacterial activity against Listeria monocytogenes ATCC 19111 after 18 to 20 hrs by CLSI-based broth microdilution assay; assay type: functional
Streptococcus pneumoniae [8] = experiment: Antibacterial activity against cephalosporin-resistant Streptococcus pneumoniae ATCC 51916 after 18 to 20 hrs by CLSI-based broth microdilution assay; assay type: functional; summary of the method: as §1
Enterococcus faecium [9] = experiment: Antibacterial activity against vancomycin-resistant Enterococcus faecium ATCC 700221 after 18 to 20 hrs by CLSI-based broth microdilution assay; assay type: functional; summary of the method: as §1
Enterococcus faecalis [10] = experiment: Antibacterial activity against vancomycin-resistant Enterococcus faecalis ATCC 51299 after 18 to 20 hrs by CLSI-based broth microdilution assay; assay type: functional; summary of the method: as §1
Staphylococcus aureus [11] = experiment: Bactericidal activity against vancomycin-resistant Staphylococcus aureus 12 incubated for 18 to 20 hrs followed by replating on tryptic soy agar plate and further incubated for 18 to 24 hrs by CLSI-based broth microdilution assay; assay type: functional; summary of the method: as §2
Staphylococcus aureus [12] = experiment: Bactericidal activity against vancomycin-resistant Staphylococcus aureus 10 incubated for 18 to 20 hrs followed by replating on tryptic soy agar plate and further incubated for 18 to 24 hrs by CLSI-based broth microdilution assay; assay type: functional; summary of the method: as §2
Staphylococcus aureus [13] = experiment: Bactericidal activity against methicilline-resistant Staphylococcus aureus NRS386 USA700 incubated for 18 to 20 hrs followed by replating on tryptic soy agar plate and further incubated for 18 to 24 hrs by CLSI-based broth microdilution assay; assay type: functional; summary of the method: as §2
Staphylococcus aureus [14] = experiment: Bactericidal activity against methicilline-resistant Staphylococcus aureus NRS385 USA500 incubated for 18 to 20 hrs followed by replating on tryptic soy agar plate and further incubated for 18 to 24 hrs by CLSI-based broth microdilution assay; assay type: functional; summary of the method: as §2
Staphylococcus aureus [15] = experiment: Bactericidal activity against methicilline-resistant Staphylococcus aureus NRS384 USA300 incubated for 18 to 20 hrs followed by replating on tryptic soy agar plate and further incubated for 18 to 24 hrs by CLSI-based broth microdilution assay; assay type: functional; summary of the method: as §2
Staphylococcus aureus [16] = experiment: Bactericidal activity against methicilline-resistant Staphylococcus aureus NRS123 USA400 incubated for 18 to 20 hrs followed by replating on tryptic soy agar plate and further incubated for 18 to 24 hrs by CLSI-based broth microdilution assay; assay type: functional; summary of the method: as §2
Staphylococcus aureus [17] = experiment: Bactericidal activity against methicilline-resistant Staphylococcus aureus NRS-119 incubated for 18 to 20 hrs followed by replating on tryptic soy agar plate and further incubated for 18 to 24 hrs by CLSI-based broth microdilution assay; assay type: functional; summary of the method: as §2
Staphylococcus aureus [18] = experiment: Bactericidal activity against methicilline-sensitive Staphylococcus aureus NRS-107 incubated for 18 to 20 hrs followed by replating on tryptic soy agar plate and further incubated for 18 to 24 hrs by CLSI-based broth microdilution assay; assay type: functional; summary of the method: as §2
Staphylococcus aureus [19] = experiment: Bactericidal activity against methicilline-sensitive Staphylococcus aureus ATCC 6538 incubated for 18 to 20 hrs followed by replating on tryptic soy agar plate and further incubated for 18 to 24 hrs by CLSI-based broth microdilution assay; assay type: functional; summary of the method: as §2
Staphylococcus aureus [20] = experiment: Bactericidal activity against Staphylococcus aureus ATCC BAA42 incubated for 18 to 20 hrs followed by replating on tryptic soy agar plate and further incubated for 18 to 24 hrs by CLSI-based broth microdilution assay; assay type: functional; summary of the method: as §2
Staphylococcus aureus [21] = experiment: Antibacterial activity against vancomycin-resistant Staphylococcus aureus 12 after 18 to 20 hrs by CLSI-based broth microdilution assay; assay type: functional; summary of the method: as §1
Staphylococcus aureus [22] = experiment: Antibacterial activity against vancomycin-resistant Staphylococcus aureus 10 after 18 to 20 hrs by CLSI-based broth microdilution assay; assay type: functional; summary of the method: as §1
Staphylococcus aureus [23] = experiment: Antibacterial activity against Staphylococcus aureus ATCC BAA42 after 18 to 20 hrs by CLSI-based broth microdilution assay; assay type: functional; summary of the method: as §1
Staphylococcus aureus [24] = experiment: Antibacterial activity against intracellular methicillin resistant Staphylococcus aureus USA400 infected in mouse J774 cells assessed as intracellular bacterial cells at 2 times MIC concentration incubated for 24 hrs followed by re-plating on TSA plate for 18 to 22 hrs by serial dilution method; assay type: functional, organism-based
Summary of the method: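 J774 murine macrophages in DMEM + 10% FBS, 37 °C, 5% CO2, infected with MRSA USA400 at MOI ~10:1 for 1 h. Washed with gentamicin 100 µg/mL to kill extracellular bacteria. […] Cells lysed with 0.1% Triton-X, serially diluted in PBS, plated on TSA for 18-22 h, CFU counted. One-way ANOVA with Dunnett's test.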

Staphylococcus aureus [25] = experiment: Bactericidal activity against methicillin-resistant Staphylococcus aureus USA400 assessed as reduction in bacterial burden at 5 times MIC after 24 hrs by time kill assay; assay type: functional, organism-based

C/C(=N\NC(=N)N)c1sc(-c2ccc(N3CCCCCCC3)cc2)nc1C
MIC (Staphylococcus aureus [1]): 128 µg/mL (≈ 333 µM)

CN[C@H](CC(C)C)C(=O)N[C@H]1C(=O)N[C@@H](CC(N)=O)C(=O)N[C@H]2C(=O)N[C@H]3C(=O)N[C@H](C(=O)N[C@H](C(=O)O)c4cc(O)cc(O)c4-c4cc3ccc4O)[C@H](O)c3ccc(c(Cl)c3)Oc3cc2cc(c3O[C@@H]2O[C@H](CO)[C@@H](O)[C@H](O)[C@H]2O[C@H]2C[C@](C)(N)[C@H](O)[C@H](C)O2)Oc2ccc(cc2Cl)[C@H]1O [VANCOMYCIN]
inhibition (Staphylococcus aureus [2]): inactive
MBC (Streptococcus pneumoniae [3]): 1 µg/mL (≈ 0.69 µM)
MBC (Streptococcus pneumoniae [4]): 1 µg/mL (≈ 0.69 µM)
MBC (Enterococcus faecium [5]): > 64 µg/mL
MBC (Enterococcus faecalis [6]): 64 µg/mL (≈ 44.2 µM)
MIC (Streptococcus pneumoniae [7]): 1 µg/mL (≈ 0.69 µM)
MIC (Listeria monocytogenes): 0.5 µg/mL (≈ 0.345 µM)
MIC (Streptococcus pneumoniae [8]): 0.5 µg/mL (≈ 0.345 µM)
MIC (Enterococcus faecium [9]): > 64 µg/mL
MIC (Enterococcus faecalis [10]): 32 µg/mL (≈ 22.1 µM)
MBC (Staphylococcus aureus [11]): > 64 µg/mL
MBC (Staphylococcus aureus [12]): > 64 µg/mL
MBC (Staphylococcus aureus [13]): 1 µg/mL (≈ 0.69 µM)
MBC (Staphylococcus aureus [14]): 1 µg/mL (≈ 0.69 µM)
MBC (Staphylococcus aureus [15]): 1 µg/mL (≈ 0.69 µM)
MBC (Staphylococcus aureus [16]): 1 µg/mL (≈ 0.69 µM)
MBC (Staphylococcus aureus [17]): 1 µg/mL (≈ 0.69 µM)
MBC (Staphylococcus aureus [18]): 1 µg/mL (≈ 0.69 µM)
MBC (Staphylococcus aureus [19]): 1 µg/mL (≈ 0.69 µM)
MBC (Staphylococcus aureus [20]): ≤ 0.5 µg/mL
MIC (Staphylococcus aureus [21]): > 64 µg/mL
MIC (Staphylococcus aureus [22]): > 64 µg/mL
MIC (Staphylococcus aureus [23]): ≤ 0.5 µg/mL
inhibition (Staphylococcus aureus [24]): inactive
inhibition (Staphylococcus aureus [25]): Active

C/C(=N\NC(=N)N)c1sc(-c2ccc(-n3ccnc3)cc2)nc1C
MIC (Staphylococcus aureus [1]): 16 µg/mL (≈ 47.1 µM)

C/C(=N\NC(=N)N)c1sc(-c2ccc(N3CC(O)C3)cc2)nc1C
MIC (Staphylococcus aureus [1]): 64 µg/mL (≈ 186 µM)
